High-throughput results: PubChem, Johns Hopkins Ion Channel Center
Compounds with a hit are over-represented: about 3.7% of the library has one in this group of screens.
hERG protect = hERG rescue from dofetilide block, primary screen, cell-based, CHO-hERG, FluxOR thallium flux, dofetilide IC70; 0.51% of 310,000 active; dofetilide IC70 present; activation (rescue from dofetilide block), less the hit threshold, % at 10 µM; Voltage-gated inwardly rectifying potassium channel KCNH2 (Homo sapiens), Q12809;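 active means activation above the mean of controls blocked by dofetilide plus 5 SD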;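 further: thallium influx through hERG after potassium depolarization seen as dye fluorescence rise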
KCNK3 block = human KCNK3 channel inhibitors, primary screen, CHO cells, FluxOR thallium flux, B-score. Potassium channel subfamily K member 3 (Homo sapiens), O14649. FluxOR fluorescence; stronger effect = lower value. B-score at 10 µM. 0.84% of 340,000 active;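 active means B-score under library mean minus 4 SD, starting fluorescence ratio at most library mean plus 5 SD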;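 further: more negative B-score means stronger inhibition of thallium flux through KCNK3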
KCNK9 block = KCNK9 potassium channel inhibitors, primary screen, HEK293 cells, thallium flux; AID 488922, 2010; Potassium channel subfamily K member 9 (Homo sapiens), Q9NPC2; FluxOR thallium flux fluorescence; stronger effect = lower value; B-score at 10 µM; 1.2% of 310,000 active;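 active means ratio B-score over 3 SD below the library mean, with starting fluorescence within 5 SD of its mean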;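 further: negative B-score means less thallium flux so channel inhibition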
Kir21 inh = inhibitors of mouse Kir2.1 inward-rectifier potassium channel; HEK293-Kir2.1, FluxOR thallium flux fluorescence; stronger effect = lower value; B-score at 10 µM; 0.85% of 310,000 active; Inward rectifier potassium channel 2 (Mus musculus), P35561;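 active means fluorescence ratio B-score at or below minus 3 SD of library scores, with starting-brightness B-score within 2 SD, cut at about -4.2 in these data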;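 further: channel flux triggered by added potassium and thallium sulfate stimulus; B-score of peak minus minimum fluorescence over baseline after thallium stimulus; more negative B-score means stronger Kir2.1 block with less thallium influx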
Target sequence (P35561 whole entry, looked up): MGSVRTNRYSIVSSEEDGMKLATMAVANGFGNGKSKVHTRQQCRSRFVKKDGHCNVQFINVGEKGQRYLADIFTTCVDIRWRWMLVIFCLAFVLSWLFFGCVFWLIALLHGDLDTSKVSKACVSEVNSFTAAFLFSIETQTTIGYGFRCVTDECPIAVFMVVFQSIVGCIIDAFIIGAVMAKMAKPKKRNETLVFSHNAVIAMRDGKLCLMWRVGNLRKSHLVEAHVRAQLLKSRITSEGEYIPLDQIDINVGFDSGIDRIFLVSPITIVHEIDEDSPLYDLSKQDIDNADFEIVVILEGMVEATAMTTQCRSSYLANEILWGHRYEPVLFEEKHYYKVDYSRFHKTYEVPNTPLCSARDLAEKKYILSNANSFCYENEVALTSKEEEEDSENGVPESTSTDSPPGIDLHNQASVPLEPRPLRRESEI
KCNQ1 inh = inhibitors of human KCNQ1 channel, primary screen, cell-based, thallium flux, high-throughput; Potassium voltage-gated channel subfamily KQT member 1 (Homo sapiens), P51787; CHO-K1 KCNQ1, FluxOR thallium flux fluorescence; stronger effect = higher value; B-score at 10 µM; 1.3% of 310,000 active; AID 2642, 2010;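 active means compounds whose thallium flux B-score, printed positive for inhibition, exceeds three library SD while starting fluorescence stays within three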;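 further: channel opened by potassium depolarization with thallium stimulus after 20 min compound exposure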
KCNQ1 pot = potentiators or activators of KCNQ1 channel, primary screen, cell-based, thallium flux, high-throughput. Potassium voltage-gated channel subfamily KQT member 1 (Homo sapiens), P51787. CHO-K1 KCNQ1, thallium flux FluxOR fluorescence; stronger effect = higher value. B-score at 10 µM. 0.35% of 310,000 active;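 active means fluorescence ratio B-score, a plate-corrected score, at least three library SD, with initial intensity B-score within 5 SD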
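Assay system: CHO-K1 cells stably expressing KCNQ1; Medium: assay buffer with matched DMSO; Also added: K+/Tl+ depolarizing stimulus; Dosing: single dose; Timing: dye 90 min, compound 20 min, room temperature; Measured by: kinetic FluxOR thallium fluorescence, 10-s 1-Hz baseline, 110-s post-stimulus read; Read-out: peak-minus-minimum fluorescence over initial fluorescence, negative-control normalized, B-scored.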
* = called active by the depositor; i = inactive; · = not tested or not shown.

SMILES | hERG protect | KCNK3 block | KCNK9 block | Kir21 inh | KCNQ1 inh | KCNQ1 pot
CCCCOc1ccc(C(=O)N/N=C/c2ccc(OCCN3CCCCC3)c(OC)c2)cc1 | -14.8 | i | i | -3.08 | 6* | i
Cc1c(CNCCC2=CCCCC2)c(C(=O)O)c(C)n1Cc1ccccc1 | 6.6* | i | i | 1.7 | i | i
O=C(O)c1ccc(/C=C/c2ccc3cccc(O)c3n2)cc1 | -10.4 | i | i | 1.12 | i | i
COc1cc(/C=N/N(c2ccccc2)c2ccccc2)ccc1O | -2.3 | i | i | -1.68 | 11* | i
C=C[C@]1(C)C=C2CCC3[C@](C)(CCC[C@@]3(C)C(=O)O)C2CC1 (stereo partly specified) | 0.4 | i | i | 1.43 | i | 9*
CCn1c2ccccc2c2cc(CNCc3ccc(OC)cc3OC)ccc21 | -36.5 | i | i | -9.8* | i | i
Cc1noc(C)c1CSc1nc2[nH]ncc2c(=O)n1-c1ccccc1 | -7.5 | i | i | -0.91 | i | i
COC(=O)N/N=C\c1c(C)nn(-c2ccccc2)c1Cl | -8.6 | i | i | -1.35 | i | i
CC1CCN(CCOc2ccc(OCc3ccccc3)cc2)CC1 | -12.4 | i | i | -7.09* | i | i
C=CCc1cc(Cl)ccc1OCCCNCCO | -5.8 | i | i | -5.44* | i | i
COc1ccc(S(=O)(=O)Nc2c(C)nc3nc[nH]n3c2=O)cc1 | -3.5 | i | i | 2.35 | i | i
COc1ccc2ccccc2c1CNC(C)CCc1ccccc1 (stereo unspecified) | -7.5 | i | i | -7.74* | i | i
CN(/C=C/C(=C\C=[N+](C)c1ccccc1)OCCCS(=O)(=O)[O-])c1ccccc1 | -19.1 | i | i | -4.57 | 6* | i
Cc1cc(Nc2ccccc2)nn1C(=O)c1ccccc1 | -3.3 | i | i | 0.11 | i | i
CCCn1nc(C(=O)NCc2ccc3c(c2)OCO3)c2ccccc2c1=O | -13.9 | -8.94* | i | 1.35 | i | i
Oc1c(Br)cc(Br)cc1C=Nc1cccnc1 | -18.0 | i | i | -0.86 | i | 15*
CCC(=O)N/N=C/c1ccc(OS(=O)(=O)c2ccccc2)cc1 | -8.8 | i | i | -0.29 | i | i
CCN(CC)C(=O)c1ccc(Nc2nnc(-c3ccc(O)cc3)c3ccccc23)cc1 | -11.7 | i | i | -0.37 | i | i
Cc1nn(C)cc1[C@@H]1C[C@H]2CN(Cc3cccc(Cl)c3)C(=O)[C@]23CCCN13 | -7.9 | i | i | 0.81 | i | i
S=c1[nH]cnc2scc(-c3ccc(Br)cc3)c12 | 14.5* | i | i | -0.96 | i | 23*
Cc1ccc(Oc2c(C(N)=O)cc([N+](=O)[O-])cc2[N+](=O)[O-])cc1 | -15.1 | i | i | -5.47* | 6* | i
O=C(Nc1ccc(-c2nnc3n2CCCCC3)cc1)c1cc2ccccc2o1 | -25.7 | i | i | 0.54 | i | i
N/C(Cc1ccc(Cl)cc1)=N\OC(=O)c1ccc2ccccc2c1 | -2.3 | i | i | 1.78 | i | i
Cc1ccc(NC(=O)c2nc(S(=O)(=O)Cc3ccccc3)ncc2Cl)cc1 | -18.0 | i | i | -0.11 | i | i
CC1c2cc3c(cc2CCN1C(=O)c1ccc(C(F)(F)F)cc1)OCCCO3 (stereo unspecified) | -17.3 | i | -6.91* | -0.96 | i | i
CC(=O)Nc1cccc(OCC(=O)NC(C)c2ccc3ccccc3c2)c1 (stereo unspecified) | -7.0 | i | i | -6.23* | i | i
CCOCCCNS(=O)(=O)c1ccc(NC(=O)Cc2c(F)cccc2Cl)cc1 | -2.8 | i | i | 0 | i | i
COc1ccccc1OCCNc1cc(N2CCCCC2)ccc1[N+](=O)[O-] | -7.3 | i | -6.82* | 2.27 | 6* | i
